In ChEMBL document CHEMBL4837231, “Development of peptide epoxyketones as selective immunoproteasome inhibitors” (Eur J Med Chem, 2021):
pIC50: −log10 of the molar value.

Legend:
[1] = molecular target: T1, Proteasome subunit beta type-8 (Homo sapiens, UniProt P28062); assay: Inhibition of human proteasome subunit beta-5i chymotrypsin like activity using SUC-ANW-AMC as flurogenic substrate preincubated for 15 mins followed by substrate addition and measured after 1 hr by fluorescence assay
T1 sequence (P28062 whole entry): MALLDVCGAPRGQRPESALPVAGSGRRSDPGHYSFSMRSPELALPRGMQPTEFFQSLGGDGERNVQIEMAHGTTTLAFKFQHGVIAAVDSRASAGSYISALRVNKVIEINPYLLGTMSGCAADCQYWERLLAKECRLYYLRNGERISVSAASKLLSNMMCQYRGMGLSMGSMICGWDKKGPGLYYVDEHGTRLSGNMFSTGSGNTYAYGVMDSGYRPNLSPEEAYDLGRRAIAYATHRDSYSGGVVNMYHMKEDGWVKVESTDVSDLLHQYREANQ
How it was run: (§1)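 Immunoproteasome derived from human PBMC, added at 1 μg/mL (pre-dilution) in 100 mM Tris-HCl pH 7.5. Compounds were diluted to a 10% DMSO solution. After 15 min preincubation at 25 °C, AMC substrate added (100 µM final) and incubated 1 h at 25 °C. Read at ex 355/em 460 nm; IC50 by sigmoidal variable-slope fitting.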

[2] = molecular target: T2, Proteasome Macropain subunit MB1 (Homo sapiens, UniProt P28074); assay: Inhibition of chymotrypsin-like activity of human 20s proteasome beta 5c subunit using suc-WLA-AMC as flurogenic substrate preincubated for 15 mins followed by substrate addition and measured after 1 hr by fluorescence assay
T2 sequence (P28074 whole entry): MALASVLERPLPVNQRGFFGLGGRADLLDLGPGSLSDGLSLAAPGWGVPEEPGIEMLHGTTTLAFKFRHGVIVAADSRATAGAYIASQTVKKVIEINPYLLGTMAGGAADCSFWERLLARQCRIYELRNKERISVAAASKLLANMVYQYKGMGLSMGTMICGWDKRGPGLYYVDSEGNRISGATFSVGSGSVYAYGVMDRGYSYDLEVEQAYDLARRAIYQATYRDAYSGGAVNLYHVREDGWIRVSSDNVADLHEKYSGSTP
How it was run: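 Constitutive proteasome isolated from human hepatic cells, added at 40 μg/mL (pre-dilution) in 100 mM Tris-HCl pH 7.5. Compounds came from DMSO diluted in water (10% DMSO solution). Preincubated 15 min at 25 °C, then AMC substrate added (100 µM final) for 1 h at 25 °C. Fluorescence read at 355 nm excitation and 460 nm emission; IC50 from a variable-slope sigmoidal fit.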

[3] = molecular target: T3, Proteasome subunit beta type-9 (Homo sapiens, UniProt P28065); assay: Inhibition of human caspase-like activity of 20s proteasome beta 1i subunit using SUC-PAL-AMC as flurogenic substrate preincubated for 15 mins followed by substrate addition and measured after 1 hr by fluorescence assay; how it was run: as §1
T3 sequence (P28065 whole entry): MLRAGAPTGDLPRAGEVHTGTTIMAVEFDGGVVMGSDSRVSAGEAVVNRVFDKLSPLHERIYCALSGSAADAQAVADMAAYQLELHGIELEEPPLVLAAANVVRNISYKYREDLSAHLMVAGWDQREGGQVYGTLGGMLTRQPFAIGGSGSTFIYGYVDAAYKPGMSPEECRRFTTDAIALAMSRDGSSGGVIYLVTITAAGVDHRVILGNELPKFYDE

[4] = molecular target: T4, Proteasome subunit beta type-10 (Homo sapiens, UniProt P40306); assay: Inhibition of human trypsin-like activity of 20s proteasome beta 2i subunit using SUC-VGR-AMC as flurogenic substrate preincubated for 15 mins followed by substrate addition and measured after 1 hr by fluorescence assay
T4 sequence (P40306 whole entry): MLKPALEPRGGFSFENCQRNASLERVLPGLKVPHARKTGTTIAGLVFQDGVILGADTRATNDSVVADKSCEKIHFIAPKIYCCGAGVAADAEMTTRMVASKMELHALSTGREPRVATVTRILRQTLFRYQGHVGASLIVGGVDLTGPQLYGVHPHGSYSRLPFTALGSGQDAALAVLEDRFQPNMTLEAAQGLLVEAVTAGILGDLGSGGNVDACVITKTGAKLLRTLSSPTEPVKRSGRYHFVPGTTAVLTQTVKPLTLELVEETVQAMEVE
How it was run: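 Immunoproteasome derived from human PBMC, added at 1 μg/mL (pre-dilution) in 100 mM Tris-HCl pH 7.5. Compounds were diluted to a 10% DMSO solution. After 15 min preincubation at 25 °C, AMC substrate added (100 µM final) and incubated 1 h at 25 °C.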

[5] = Selectivity ratio of IC50 for chymotrypsin-like activity of human 20s proteasome beta 5c subunit to IC50 for human proteasome subunit beta-5i chymotrypsin like activity
RPMI-8226 = assay: Antiproliferative activity against human RPMI-8226 cells assessed as inhibition of cell proliferation after 72 hrs by MTS assay; assay type: functional, cell-based; conditions: RPMI-8226, 72 h
How it was run: (§2)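 Cells grown in RPMI-1640 with 10% FBS and penicillin/streptomycin at 37 °C, 5% CO2. Seeded per well at 5×10³ (RPMI-8226) or 3×10⁴ (MM.1S), then exposed 72 h to graded compound concentrations or 0.2% DMSO vehicle. MTS/PMS added for 2–4 h; absorbance at 490 nm minus 690 nm. Inhibition = (Acontrol−Asample)/Acontrol; IC50 by sigmoidal variable-slope regression.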

MM1.S = assay: Antiproliferative activity against human MM1.S cells assessed as inhibition of cell proliferation after 72 hrs by MTS assay; assay type: functional, cell-based; how it was run: as §2
[6] = Inhibition of 20s proteasome beta 5c subunit (unknown origin); parameters: species or system Homo sapiens

Compound	pIC50 [1]	pIC50 [2]	pIC50 [3]	pIC50 [4]	Ratio IC50 [5]	pIC50 (RPMI-8226)	pIC50 (MM1.S)	pIC50 [6]
C[C@H](NC(=O)N1CCC(NC(=O)c2nccs2)CC1)C(=O)N[C@@H](Cc1c[nH]c2ccccc12)C(=O)N[C@@H](Cc1ccccc1)C(=O)[C@@]1(C)CO1	7.68	7.59	6.81	< 5.00	1.2	6.96	6.96	–
COc1ccc(C[C@H](NC(=O)[C@@H](C)NC(=O)n2c3ccccc3c3ccccc32)C(=O)N[C@@H](Cc2ccccc2)C(=O)[C@@]2(C)CO2)cc1	7.42	7.14	–	–	1.9	–	–	–
COc1ccc(C[C@H](NC(=O)[C@@H](C)NC(=O)N2CCC[C@H](OC)C2)C(=O)N[C@@H](Cc2ccccc2)C(=O)[C@@]2(C)CO2)cc1	7.42	6.79	–	–	4.3	–	–	–
COc1ccc(C[C@H](NC(=O)[C@H](C)NC(=O)N2CCC(OC)CC2)C(=O)N[C@@H](Cc2ccccc2)C(=O)[C@@]2(C)CO2)cc1	7.72	7.13	–	–	3.9	–	–	–
C[C@@H](NC(=O)N1CCC(NC(=O)c2nccs2)CC1)C(=O)N[C@@H](Cc1c[nH]c2ccccc12)C(=O)N[C@@H](Cc1ccccc1)C(=O)[C@@]1(C)CO1	6.49	6.33	–	–	1.5	–	–	–
COc1ccc(C[C@H](NC(=O)[C@H](C)NC(=O)N2CCC(OC)C2)C(=O)N[C@@H](Cc2ccccc2)C(=O)[C@@]2(C)CO2)cc1 (stereo partly drawn)	7.25	6.53	–	–	5.2	–	–	–
COc1ccc(C[C@H](NC(=O)[C@@H](C)NC(=O)N2CC[C@@H](OC)C2)C(=O)N[C@@H](Cc2ccccc2)C(=O)[C@@]2(C)CO2)cc1	7.18	5.83	–	–	22.5	–	–	–
COc1ccc(C[C@H](NC(=O)[C@H](C)NC(=O)CN2CCOCC2)C(=O)N[C@@H](Cc2ccccc2)C(=O)[C@@]2(C)CO2)cc1	–	–	–	–	–	6.17	–	6.37
COc1ccc(C[C@H](NC(=O)[C@@H](C)NC(=O)N2CCc3ccccc3C2)C(=O)N[C@@H](Cc2ccccc2)C(=O)[C@@]2(C)CO2)cc1	7.09	6.02	–	–	11.9	–	–	–
COc1ccc(C[C@H](NC(=O)[C@@H](C)NC(=O)N2CCC(NC(=O)c3nccs3)CC2)C(=O)N[C@@H](CC2CCCCC2)C(=O)[C@@]2(C)CO2)cc1	6.14	5.57	–	–	3.8	–	–	–
COc1ccc(C[C@H](NC(=O)[C@@H](C)NC(=O)N2CCC(OC)C2)C(=O)N[C@@H](Cc2ccccc2)C(=O)[C@@]2(C)CO2)cc1 (stereo partly drawn)	7.35	5.96	–	–	24.8	–	–	–
COc1ccc(C[C@H](NC(=O)[C@@H](C)NC(=O)N2CC[C@H](OC)C2)C(=O)N[C@@H](Cc2ccccc2)C(=O)[C@@]2(C)CO2)cc1	7.60	6.22	5.24	< 5.00	24.1	5.73	5.86	–
COc1ccc(C[C@H](NC(=O)[C@@H](C)NC(=O)N2CCC(OC)CC2)C(=O)N[C@@H](Cc2ccccc2)C(=O)[C@@]2(C)CO2)cc1	7.59	6.19	< 5.00	< 5.00	24.9	5.72	5.75	–
COc1ccc(C[C@H](NC(=O)[C@H](C)NC(=O)N2CCc3ccccc3C2)C(=O)N[C@@H](Cc2ccccc2)C(=O)[C@@]2(C)CO2)cc1	7.42	7.16	–	–	1.8	–	–	–
C[C@@H](NC(=O)N1CCC(NC(=O)c2nccs2)CC1)C(=O)N[C@@H](Cc1c[nH]c2ccccc12)C(=O)N[C@@H](CC1CCCCC1)C(=O)[C@@]1(C)CO1	6.14	5.97	–	–	1.5	–	–	–
COc1ccc(C[C@H](NC(=O)[C@H](C)NC(=O)N2CCC(NC(=O)c3nccs3)CC2)C(=O)N[C@@H](CC2CCCCC2)C(=O)[C@@]2(C)CO2)cc1	6.89	6.61	–	–	1.9	–	–	–
COc1ccc(C[C@H](NC(=O)[C@@H](C)NC(=O)N2CCC[C@@H](OC)C2)C(=O)N[C@@H](Cc2ccccc2)C(=O)[C@@]2(C)CO2)cc1	7.52	6.61	5.37	< 5.00	8.2	6.17	6.66	–
COc1ccc(C[C@H](NC(=O)[C@H](C)NC(=O)n2c3ccccc3c3ccccc32)C(=O)N[C@@H](Cc2ccccc2)C(=O)[C@@]2(C)CO2)cc1	7.21	7.45	–	–	0.6	–	–	–
COc1ccc(C[C@H](NC(=O)[C@@H](C)NC(=O)N2CCCC2)C(=O)N[C@@H](Cc2ccccc2)C(=O)[C@@]2(C)CO2)cc1	7.20	5.88	–	–	21.2	–	–	–
C[C@H](NC(=O)N1CCC(NC(=O)c2nccs2)CC1)C(=O)N[C@@H](Cc1c[nH]c2ccccc12)C(=O)N[C@@H](CC1CCCCC1)C(=O)[C@@]1(C)CO1	6.61	6.66	–	–	0.9	–	–	–
COc1ccc(C[C@H](NC(=O)[C@H](C)NC(=O)N2CCCC2)C(=O)N[C@@H](Cc2ccccc2)C(=O)[C@@]2(C)CO2)cc1	6.61	6.30	–	–	2	–	–	–
